The source of these data is the RNAGym collection of RNA variant scans (doi:10.1126/science.aae0568).

Fewer inactive variants are shown than the library holds.

The labels stand for the following.
B1: tRNA (parent)
chain: GUUCCGUUGGCGUAAUGGUAACGCGUCUCCCUCCUAAGGAGAAGACUGCGGGUUCGAGUCCCGUACGGAACG

Variants of B1 are the subject of the data set. In words: yeast fitness relative to wild type (ratio to wild type); higher = fitter; tRNA-Arg(CCU), competitive growth, 37 C, YPD. The method, boiled down:
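Amplicons of the tRNA-Arg(CCU) gene were sequenced, 100-nucleotide paired-end, from the start population and from each end population of a pooled yeast competition. The competition, in six parallel replicates, lasted 24 hours in YPD at 37°C. Fitness relative to wild type was calculated from changes in genotype frequencies. Genotypes had to have ≥ 100 starting reads, and estimates < 0.5 were set to 0.5.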
As for GUUCCGUUGGGGUAAUGCUAACGCGUCUCCCUCCUAAGGAGAAGACUGCGGGUUCGAGUCCCGUACGGUACG, the yeast fitness is at most 0.5.

In the case of GUUCCGUUGGGAUAAUGGUAAAGCGUCUCCCUCCUCAGGAGAAGACUGCGGGUUCGAGUCGCGUACGGCACG, the yeast fitness is at most 0.5.

Take GUUCCGUUGGGGUAAUGGUAACGCGUCUCCCUCCUAAGGAGAAGACUGCGGGUUCGAGUGUCGUACGGAACG: the yeast fitness is 0.555.

Consider GUUCCGUUGGGGUAAUGCUAACGCGUCUCCCUCCUAAGGAGAAGACUGUGGGUUCGAGUCCCGUACGGAACG, for which the yeast fitness was at most 0.5.

Regarding GUUCCGUUGGGGUAAUGAUAACGUGUCUCCCUCCUAAGGAGAAGACUGCGGGUUCGAGUCCCGUACGGAACG, the yeast fitness came out at 0.542.

With GUUCCGUUGGGGUAAUGGUAACGCGUCUCCCUCCUAAGGAGAAGACUGUGGGUUCGACUCACGUUCGGAACG, the yeast fitness is at most 0.5.

Consider GUUCCGUUGGGGUAAUGGUAACGCGUCUCCCUCCUAAGGAGAAGAAUGCGGGUUCGAGUCGCGUGCGGAACG, for which the yeast fitness was at most 0.5.

As to GUUCCGUUGGGGUAAUGGUAACGCGUCUCCCUCCUAAGGAGAAGACUGCGGGUUUGAGUCACGUACGGAACG, the yeast fitness stood at 0.546.

For GUUCCGUUGGGAUAAUGGUAACGCGUCUCCCUCCUAAGGAGAAGCGUGCGGAUUCGAGUCCCGUACGGAACG, the yeast fitness was at most 0.5.

Take GUUCCGUUGGGGUAAUAGUAACGCGUCUCGCUCCUAAGGAGAAGACUGCGGGUUCGAGGCCCGUACGGAACG: the yeast fitness is at most 0.5.

With GUUCCGUUGGGGUAAUGAUACCGCGUCUCCCUCCUAAGGAGAAGACUGUGGGUUCGAGUCCCGUACGGAACG, the yeast fitness is at most 0.5.

On to GUUCCGUUGGGAUAAUGGUAACGCGUUUCCCUCCUAAGGAGAGGACUGCGGGUUCGAGUCCCGUACAGAACG, for which the yeast fitness is 0.606.

With GUUCCGUUGGGGUAAUUGUAUCGCGUCUCCCUCCUAAGGAGUAGACUGCGGGUUCGAGUCCCGUACGGAACG, the yeast fitness was at most 0.5.

With GUUCCGUUGGGGUAAUGGUAACGCGUCUCCCUCCUAAGGAGAAGACUGCGGGUUAGAGUCCCGUACGGAACG, the yeast fitness came out at 0.756.

As to GUUCCGUUGGGGUAAUGGUAACGCGUCUCCCUCCUAAGGAGAAGACUGCGGGUUUGAGUCCCGUACGGAACG, the yeast fitness is at most 0.5.

With GUUCCGUUGGGCUAAUGGUAACGCGUCUCCCUCCUAAGGAGAUAACUGCGGGUUCGAGUCCCGUACGGAACG, the yeast fitness stood at 0.612.

For GUUCCGUUGGGGUAAUAGUAACGCGUCUCCCUCCUAAGGAGAAGACUGCGGGUUCGAGUCCGGUACGGAACG, the yeast fitness is at most 0.5.

Regarding GUUCCGUUGGGGUAAUGGUAACGCGUCUCCCUCCUAAGGAGAAGAAUGUGGGUCCGAGUUCCGUACGGAACG, the yeast fitness was at most 0.5.

For GUUCCGUUGGGGUAAUGGUAACGCGUCUCCCUCUUAAGGAGAAGACUGCGGGUUCGAGUCCGGUACGGAACG, the yeast fitness was determined as 0.542.

GUUCCGUUGGGGUAAUGGUAACGCGUCUCCCUCCUAAGGAGAAGAAUGCGGGUUCGAGUCCCGUGCGGAACG: the yeast fitness is at most 0.5.

On to GUUCCGUUGGGGUAAUAGUAAUGCGUUUCCCUGCUAAGGAGAAGACUGCGGGUUCGAGUCCCGUACGGAACG, for which the yeast fitness was at most 0.5.

With GUUCCGUUGGGAUAAUGGUAAUGCGUCUCCCUCCUAAGAAGAAGACUGCGGGUUCGAGUCCCGAACGGAACG, the yeast fitness was at most 0.5.

For GUUCCGUUGGGGUAAUGGUAACGCGUCUCCCUCCUAAGGAGAAGAUUGCGGGUUCGAGUCCUGUACGGAACG, the yeast fitness is at most 0.5.

On to GUUCCGUUGGGGUAAUGAUAACGCGUCUUCCUCCUAAGGGGAAGACUGCGGGUUCGAGUCCUGUACGGAACG, for which the yeast fitness was at most 0.5.

In the case of GUUCCGUUGGGGUAAUGGUAACGCGUCUCCCUCUUAAGGAGAAGACUGCGGGUUUGAGUCCCGUACGGAACG, the yeast fitness is at most 0.5.

Regarding GUUCCGUUGGGAUAAUGGUAGCGCGUCUCCCUCCUAAGGAGAAGACUGCGGGUUCGAAUCCGGUACGGAACG, the yeast fitness worked out at 0.532.

Regarding GUUCCGUUGGGGUAAUAGCAACGCGUCUCCCUCCUAAGGAGAAGACUGCGGGUUCGAGUCCCGUACGGAACG, the yeast fitness is at most 0.5.

As to GUUCCGUUGGGGUAAUAGUUACGCGUCUCCCUGCUAACGAGAAGACUGCGGGUUCGAGUCCCGUACGGAACG, the yeast fitness is at most 0.5.

On to GUUCCGUUGGGCUAAGGGUAGCGCGUCUCCCUGCUAAGGAGAAGACUGCGGGUUCGAGUCCCGUACGGAACG, for which the yeast fitness is at most 0.5.

Take GUUCCGUUGGGGUAAUGGUAACGCGUCUCCCUCCUAAGGAGAAGACUGCGGGUUCGAGUCGCGUACGGAACG: the yeast fitness turned out to be 0.705.

With GUUCCGUUGGGGUAAUGGUAACGCGUCUCCCUCCUAAGGAGAAGACUGCGGGUUCGAGUCACGUACGGAACG, the yeast fitness came out at 0.546.

Take GUUCCGUUGGGGUAAUGGUAACGCGUCUCCCUCCUAAGGAGAAGACUGCGGGUUCGAGUCUCGUACGGAACG: the yeast fitness came to 0.656.

Take GUUCCGUUGGGGUAAUGAUAACGCGUCUCCCUCCUAAGGAGAAUACUGCGGGUUCGAGUCCCGUCCGGAACG: the yeast fitness is at most 0.5.

Take GUUCCGUUGGGGUAAUCGUAACGCGUCUUCCUCCUAAGGAGAAGACUGCGAGUUCGAGUCCUGUACGGCACG: the yeast fitness was at most 0.5.

For GUUCCGUUGGGAUAAUGGCAACGCGUCUCCCUCCUAAGGAGAAGACUGCGGGUUCGAGUCCCGUACGGAACG, the yeast fitness was at most 0.5.

GUUCCGUUGGGGUAAUGGUAACGCGUCUCCCUCCUAAGGAGAAGACUGCGGGUUCGAGUCCUGUAUGGAACG: the yeast fitness is at most 0.5.

Consider GUUCCGUUGGGGUAAUGGUAACGCGUCUCCCUCUUAAGGAGAACACUGCCGGCUCGAGUCCCGUACGGAACG, for which the yeast fitness is at most 0.5.
